Assay results published in ChEMBL document CHEMBL1158629, “Synthesis, in vitro and in vivo evaluation of [11C]MMTP: a potential PET ligand for mGluR1 receptors” (Bioorg Med Chem Lett, 2010).

Legend:
Assay type in all cases: ADME, organism-based
[1] = Ratio of drug uptake in putamen to cerebellum of baboon brain at 5 +/- 0.5 mCi, iv after 35 mins; settings: papio hamadryas, in vivo
Method in brief: (§1)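 Fasted baboons were immobilized with ketamine (10 mg/kg, i.m.) and maintained on 1.5~2.0 % isoflurane via endotracheal tube. Core temperature was held at 37°C on a heated water blanket during PET scanning.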

[2] = Ratio of drug uptake in frontal cortex to cerebellum of baboon brain at 5 +/- 0.5 mCi, iv after 35 mins; settings: papio hamadryas, in vivo; method in brief: as §1
[3] = Ratio of drug uptake in amygdala to cerebellum of baboon brain at 5 +/- 0.5 mCi, iv after 35 mins; settings: papio hamadryas, in vivo; method in brief: as §1
[4] = Ratio of drug uptake in caudate to cerebellum of baboon brain at 5 +/- 0.5 mCi, iv after 35 mins; settings: papio hamadryas, in vivo; method in brief: as §1
[5] = Metabolic stability in baboon brain assessed as compound remaining at 5 +/- 0.5 mCi, iv after 30 mins; settings: papio hamadryas, in vivo, 0.5 h
[6] = Ratio of drug uptake in frontal cortex to cerebellum of baboon brain at 5 +/- 0.5 mCi, iv after 85 mins; settings: papio hamadryas, in vivo; method in brief: as §1
[7] = Ratio of drug uptake in hippocampus to cerebellum of baboon brain at 5 +/- 0.5 mCi, iv after 35 mins; settings: papio hamadryas, in vivo; method in brief: as §1
[8] = Ratio of drug uptake in caudate to cerebellum of baboon brain at 5 +/- 0.5 mCi, iv after 65 mins; settings: papio hamadryas, in vivo, pooled result: one value given for 5 cell lines, strains, targets or settings; method in brief: as §1
[9] = Metabolic stability in baboon brain assessed as compound remaining at 5 +/- 0.5 mCi, iv after 90 mins; settings: papio hamadryas, in vivo, 1.5 h
[10] = Ratio of drug uptake in hippocampus to cerebellum of baboon brain at 5 +/- 0.5 mCi, iv after 85 mins; settings: papio hamadryas, in vivo; method in brief: as §1
[11] = Ratio of drug uptake in caudate to cerebellum of baboon brain at 5 +/- 0.5 mCi, iv after 85 mins; settings: papio hamadryas, in vivo; method in brief: as §1
[12] = Ratio of drug uptake in putamen to cerebellum of baboon brain at 5 +/- 0.5 mCi, iv after 85 mins; settings: papio hamadryas, in vivo; method in brief: as §1
[13] = Ratio of drug uptake in amygdala to cerebellum of baboon brain at 5 +/- 0.5 mCi, iv after 85 mins; settings: papio hamadryas, in vivo; method in brief: as §1

Ratio [1]: 2
Ratio [2]: 2
Ratio [3]: 2
Ratio [4]: 2
Stability [5]: 45%
Ratio [6]: 1.6
Ratio [7]: 2
Ratio [8]: 1.65
Stability [9]: 30%
Ratio [10]: 1.6
Ratio [11]: 1.6
Ratio [12]: 1.6
Ratio [13]: 1.6
Structure (SMILES): CN(C)c1ccnc2sc3c(=O)n(-c4ccc(O[11CH3])cc4)cnc3c12
